A short description of the data set: Drug level in Sprague-Dawley rat plasma at 100 mg/kg, po by UPLC-IT-TOF-MS analysis. Type of data set: ADME, organism-based. Particulars: in vivo; call rule not given here. The method, boiled down: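 Rats (n = 6) housed in metabolic cages received 100.0 mg/kg orally; controls received 0.5% CMC-Na. Plasma, urine and faeces were collected and analyzed by LC-IT-TOF-MS on a C18 column at 30 °C. Gradient 5–100% acetonitrile with 0.05% formic acid over 18 min at 0.2 mL/min; positive and negative ion MS/MS.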

Regarding `C=CCc1ccc(O)c(-c2cc(CC=C)ccc2O[C@@H]2O[C@H](CO)[C@@H](O)[C@H](O)[C@H]2O)c1`, the Drug uptake result is recorded as “Active”.

For the origin of these results see ChEMBL document CHEMBL4270555, “Synthesis and biological evaluation of magnolol derivatives as melatonergic receptor agonists with potential use in depression” (Eur J Med Chem, 2018).
